Reference: PubChem BioAssay AID463202 (Sanford-Burnham Center for Chemical Genomics, 2010)
Activity calls are given as the source filed them.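 How the source made its calls: active means inhibition above 50% relative to controls in each of two repeat datasets, tested at 10 µM; inactive means the rest.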

target: Vasopressin V2 receptor (Homo sapiens) (UniProt P30518); experiment: blockade of AVPR2 arrestin recruitment – imaging, beta-arrestin-GFP, U2OS, antagonist mode, selectivity assay for GPR35 antagonist project, SAR follow-up (AID 463202); details: U2OS AVPR2 beta-arrestin-GFP translocation imaging; at 10 µM; active compounds read high
Procedure, shortened: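 Material: U2OS cells expressing human vasopressin V2 receptor and GFP-β-arrestin; also added: 16 nM vasopressin agonist; dosing: single compound dose of 10 µM; times: 15 min compound pre-incubation, then 40 min agonist exposure; measured by: 40x fluorescence imaging, wavelet analysis of GFP-β-arrestin spots; read-out basis: percent activity from aggregate counts, scaled between vasopressin controls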

Chain of Vasopressin V2 receptor (Homo sapiens) (P30518 whole entry, looked up): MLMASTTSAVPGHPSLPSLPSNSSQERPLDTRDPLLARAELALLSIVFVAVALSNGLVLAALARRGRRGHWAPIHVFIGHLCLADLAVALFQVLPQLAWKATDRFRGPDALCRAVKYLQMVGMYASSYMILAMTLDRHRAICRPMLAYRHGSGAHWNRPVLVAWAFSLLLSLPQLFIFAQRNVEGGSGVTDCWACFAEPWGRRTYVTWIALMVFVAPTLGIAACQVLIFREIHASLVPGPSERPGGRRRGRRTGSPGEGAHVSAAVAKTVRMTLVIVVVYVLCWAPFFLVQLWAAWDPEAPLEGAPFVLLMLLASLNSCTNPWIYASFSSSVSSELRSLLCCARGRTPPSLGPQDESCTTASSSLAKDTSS

Row | SMILES | inhibition
1 | CCc1ccc(/C=C2\SC(=S)N(CCCC(=O)Nc3ccc(C(=O)O)cc3)C2=O)cc1 | -6.8% (inactive)
2 | Cc1ccc(Cn2ncc3c(N4CCN(c5ccccc5C)CC4)ncnc32)cc1 | 36.9% (inactive)
3 | CCOC(=O)c1ccc(NC(=O)CCCN2C(=O)/C(=C/c3ccc(C)cc3)SC2=S)cc1 | 28.8% (inactive)
4 | Cc1ccc(/C=C2\SC(=S)N(CCCC(=O)Nc3cccc(C(=O)O)c3)C2=O)cc1 | 8.2% (inactive)
5 | Cc1ccc(/C=C2\SC(=S)N(CCCC(=O)Nc3ccc(O)cc3)C2=O)cc1 | 9.2% (inactive)
6 | CC(C)(C)c1ccc(OCCC(=O)NCCc2ccc(S(N)(=O)=O)cc2)cc1 | 12.5% (inactive)
7 | Clc1ccc(Cn2ncc3c(N4CCN(c5ccccc5)CC4)ncnc32)cc1 | 3.4% (inactive)
8 | O=C(CCCN1C(=O)/C(=C/c2ccc3c(c2)OCO3)SC1=S)Nc1cccc(C(=O)O)c1 | 13.2% (inactive)
9 | O=C(CCCN1C(=O)/C(=C/c2ccc3c(c2)OCO3)SC1=S)Nc1ccc(C(=O)O)c(O)c1 | 28.4% (inactive)
10 | COc1ccc(/C=C2/SC(=S)N(CCCC(=O)Nc3ccc(O)cc3)C2=O)cc1 | 1.8% (inactive)
11 | CC(/C=C1\SC(=S)N(CCCC(=O)Nc2ccc(C(=O)O)c(O)c2)C1=O)=C\c1ccccc1 | 30% (inactive)
12 | Cc1ccccc1N1CCN(c2ncnc3c2cnn3Cc2ccc(Cl)cc2)CC1 | 7.6% (inactive)
13 | O=C(CCCN1C(=O)S/C(=C/C=C/c2ccccc2)C1=O)Nc1ccc(C(=O)O)cc1 | 8.9% (inactive)
14 | COc1ccc(/C=C2\SC(=S)N(CCCC(=O)Nc3ccc(C(=O)O)c(O)c3)C2=O)cc1OC | 22.9% (inactive)

Results, then the compound that gave them:

Row | inhibition | SMILES
15 | 51.3% (inactive) | O=C(CCCN1C(=O)/C(=C/c2ccccc2)SC1=S)Nc1ccc(C(=O)O)c(O)c1
16 | 3.3% (inactive) | O=C(Nc1ccc2nc(SCc3ccccc3)sc2c1)c1ccccc1C(=O)N1CCOCC1
17 | 0.7% (inactive) | O=C(CCCN1C(=O)S/C(=C/c2ccccc2)C1=S)Nc1ccc(C(=O)O)cc1
18 | -5.7% (inactive) | Cc1nc(N2CCC(C)CC2)c2c(C)c(C(=O)Nc3ccc4c(c3)OCCO4)sc2n1
19 | 25.3% (inactive) | COc1ccc(/C=C2\SC(=S)N(CCCC(=O)Nc3ccc(O)cc3)C2=O)cc1
20 | 15.5% (inactive) | CCOc1ccc(NC(=O)CSc2nc3ccsc3c(=O)n2Cc2ccc(C(=O)O)cc2)cc1
21 | -3.7% (inactive) | Cc1c(C(=O)Nc2ccc3c(c2)OCCO3)sc2ncnc(N3CCC(C)CC3)c12
22 | 15.9% (inactive) | O=C(CCCN1C(=O)/C(=C\c2ccccc2)SC1=S)Nc1cccc(C(=O)O)c1
23 | 18.5% (inactive) | CC(/C=C1\SC(=S)N(CCCC(=O)Nc2ccc(C(=O)O)cc2)C1=O)=C\c1ccccc1
24 | -6.5% (inactive) | O=C(CCCN1C(=O)/C(=C/c2ccc3c(c2)OCO3)SC1=S)Nc1ccc(C(=O)O)cc1
25 | -2.9% (inactive) | COc1cccc(/C=C2\SC(=S)N(CCCC(=O)Nc3ccc(C(=O)O)cc3)C2=O)c1
26 | -0.8% (inactive) | O=C(Nc1ccc2nc(SCc3ccc(Cl)cc3)sc2c1)c1ccccc1C(=O)N1CCOCC1
27 | 18.2% (inactive) | O=C(CCCN1C(=O)S/C(=C\C=C\c2ccccc2)C1=O)Nc1ccc(C(=O)O)cc1
28 | 22.9% (inactive) | CC(C)c1ccc(NC(=O)CSc2nc3ccsc3c(=O)n2Cc2ccc(C(=O)O)cc2)cc1
29 | 27.3% (inactive) | COc1ccc(/C=C2\SC(=S)N(CCCC(=O)Nc3cccc(C(=O)O)c3)C2=O)cc1OC
30 | 4.8% (inactive) | O=C(CCCN1C(=O)/C(=C\c2ccccc2)SC1=S)Nc1ccc(C(=O)O)cc1
